From ChEMBL document CHEMBL3272230, “Hypoglycemic alpha-cycloalkylphenylmehtyl, furanalkyl, and thiophenealkyl lactamimides” (1976)

How the values were obtained:
Type in all cases: functional
Rattus norvegicus [1] = assay: Hypoglycemic activity in fasted glucose primed Sprague-Dawley rat assessed as plasma glucose level at 100 mg/kg administered via oral gavage measured after 2 hrs by glucose-oxidase method relative to control
Method in brief: (§1)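 Young male Sprague-Dawley rats, 105-115 g, fasted overnight. Glucose 1 g/kg given subcutaneously, then test compound immediately by gavage. Blood taken 2 h later and plasma glucose measured by glucose oxidase. Six treated rats per group against six glucose-primed controls given vehicle only by gavage. Result expressed as % reduction versus control; values over 20% significant at p ≤ 0.05.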

Rattus norvegicus [2] = assay: Hypoglycemic activity in fasted glucose primed Sprague-Dawley rat assessed as plasma glucose level at 12.5 mg/kg administered via oral gavage measured after 2 hrs by glucose-oxidase method relative to control; method in brief: as §1
Rattus norvegicus [3] = assay: Hypoglycemic activity in fasted glucose primed Sprague-Dawley rat assessed as plasma glucose level at 50 mg/kg administered via oral gavage measured after 2 hrs by glucose-oxidase method relative to control; method in brief: as §1
Rattus norvegicus [4] = assay: Hypoglycemic activity in fasted glucose primed Sprague-Dawley rat assessed as plasma glucose level at 25 mg/kg administered via oral gavage measured after 2 hrs by glucose-oxidase method relative to control; method in brief: as §1
Rattus norvegicus [5] = assay: Hypoglycemic activity in fasted glucose primed Sprague-Dawley rat assessed as plasma glucose level at 200 mg/kg administered via oral gavage measured after 2 hrs by glucose-oxidase method relative to control; method in brief: as §1
Rattus norvegicus [6] = assay: Hypoglycemic activity in fasted glucose primed Sprague-Dawley rat assessed as plasma glucose level at 6 mg/kg administered via oral gavage measured after 2 hrs by glucose-oxidase method relative to control

SMILES	inhibition in vivo at 100 mg/kg (Rattus norvegicus [1])	inhibition in vivo at 12.5 mg/kg (Rattus norvegicus [2])	inhibition in vivo at 50 mg/kg (Rattus norvegicus [3])	inhibition in vivo at 25 mg/kg (Rattus norvegicus [4])	inhibition in vivo at 200 mg/kg (Rattus norvegicus [5])	inhibition in vivo at 6 mg/kg (Rattus norvegicus [6])
COc1ccc(C(/N=C2\CCC(C(C)(C)C)CCN2)C2CC2)cc1 (stereo unspecified)	17%					
c1ccc(C(/N=C2\CCCCCN2)C2CCC2)cc1 (stereo unspecified)	44%	14%				
c1ccc(C(/N=C2\CCCCCN2)c2cccs2)cc1 (stereo unspecified)	50%	23%	46%	36%		
CCCCNC(=O)NS(=O)(=O)c1ccc(C)cc1 [TOLBUTAMIDE]	41%	16%	43%	29%		
c1ccc(C(/N=C2\CCCCCCN2)C2CC2)cc1 (stereo unspecified)	58%	0%	46%	26%		
c1ccc(C(/N=C2\CCCCCN2)c2ccco2)cc1 (stereo unspecified)	52%	5%	37%	34%		
c1csc(C(/N=C2\CCCCCCN2)C2CC2)c1 (stereo unspecified)	50%	17%				
CC(Cc1cccs1)/N=C1\CCCCCN1 (stereo unspecified)	41%	0%				
CCC(Cc1cccs1)/N=C1\CCCN1 (stereo unspecified)	35%					
CCC(Cc1cccs1)/N=C1\CCCCCN1 (stereo unspecified)	54%	10%				
C=CCC(Cc1cccs1)/N=C1\CCCCCN1 (stereo unspecified)	65%	14%	49%			
CCC(Cc1cccs1)/N=C1\CCCCCCCN1 (stereo unspecified)	68%	31%				
c1coc(C/N=C2\CCCCCN2)c1	0%				0%	
CCC(Cc1cccs1)/N=C1\CCC(C(C)(C)C)CCN1 (stereo unspecified)	32%					
CCC(Cc1cccs1)/N=C1\CCCCN1 (stereo unspecified)	42%	9%				
CC(/N=C1\CCCCCN1)C(C)c1cccs1 (stereo unspecified)	46%	0%				
Cc1ccc(C(/N=C2\CCCCCCCN2)C2CC2)c(C)c1 (stereo unspecified)	61%	17%	47%	37%		
c1ccc(C(/N=C2\CCCCCN2)C2CC2)cc1 (stereo unspecified)	51%	5%	41%	18%		

SMILES	inhibition in vivo at 100 mg/kg (Rattus norvegicus [1])	inhibition in vivo at 12.5 mg/kg (Rattus norvegicus [2])	inhibition in vivo at 50 mg/kg (Rattus norvegicus [3])	inhibition in vivo at 25 mg/kg (Rattus norvegicus [4])	inhibition in vivo at 200 mg/kg (Rattus norvegicus [5])	inhibition in vivo at 6 mg/kg (Rattus norvegicus [6])
c1ccc(C(/N=C2\CCCCN2)C2CC2)cc1 (stereo unspecified)	36%	1%	33%	23%		
c1csc(C(/N=C2\CCCCCN2)C2CC2)c1 (stereo unspecified)	44%	33%				
c1ccc(C(/N=C2\CCCCCN2)C2CCCC2)cc1 (stereo unspecified)	46%	12%				
c1ccc2c(C(/N=C3\CCCCCN3)C3CC3)cccc2c1 (stereo unspecified)	21%					
c1ccc(C(/N=C2\CCCCCCN2)c2cccs2)cc1 (stereo unspecified)	41%	29%	37%	37%		
c1ccc(C(/N=C2\CCCCN2)c2ccccc2)cc1	46%	41%	52%	42%		12%
c1ccc(C(/N=C2\CCCCN2)c2cccs2)cc1 (stereo unspecified)	32%	13%		31%		
Cc1ccc(C(/N=C2\CCCCCN2)C2CC2)c(C)c1 (stereo unspecified)	56%	14%	43%	29%		
c1ccc(C(/N=C2\CCCCCN2)C2CCCCC2)cc1 (stereo unspecified)	0%					
COc1ccc(C(/N=C2\CCCCCN2)C2CC2)cc1 (stereo unspecified)	40%	1%				
c1ccc(C(/N=C2\CCCCN2)c2ccco2)cc1 (stereo unspecified)	27%	13%	28%	10%		
C1CCN/C(=N/[C@@H]2CCC[C@@H]2C2CCCCC2)CC1	53%	33%	49%	42%		13%
c1csc(C(/N=C2\CCCCN2)C2CC2)c1 (stereo unspecified)	28%					
c1ccc(C(/N=C2\CCCCCN2)C2CCCCCC2)cc1 (stereo unspecified)	6%					
c1ccc(C(/N=C2\CCCCCCN2)c2ccco2)cc1 (stereo unspecified)	61%	22%	42%	29%		
CCC(Cc1cccs1)/N=C1\CCCCCCN1 (stereo unspecified)	44%					
c1ccc(C(/N=C2\CCCCCCCCCCCN2)c2cccs2)cc1 (stereo unspecified)	4%					
